# ChEMBL document CHEMBL1143691, “Unusual naphthoquinone derivatives from the twigs of Avicennia marina” (2007)
# Key:
# Assay type in all cases: functional
# Mycolicibacterium aurum = experiment: Antimicrobial activity against Mycobacterium aurum SB 66 by micro-broth dilution method
# How it was run: (§1)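 MIC by microbroth dilution following National Committee for Clinical Laboratory Standards guidelines; values are the mean of three independent experiments. Ciprofloxacin served as the antibacterial reference and amphotericin B as the antifungal reference.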
# [1] = tested on: Mycolicibacterium fortuitum; experiment: Antimicrobial activity against Mycobacterium fortuitum B by micro-broth dilution method; how it was run: as §1
# Mycolicibacterium vaccae = experiment: Antimicrobial activity against Mycobacterium vaccae IMET 10670 by microbroth dilution method; how it was run: as §1
# Enterococcus faecalis = experiment: Antimicrobial activity against vancomycin-resistant Enterococcus faecalis 1528 by micro-broth dilution method
# How it was run: (§2)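 MIC determined by microbroth dilution following NCCLS (National Committee for Clinical Laboratory Standards) guidelines. Each value is the mean of three independent experiments.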
# Staphylococcus aureus = experiment: Antimicrobial activity against methicillin-resistant Staphylococcus aureus 134/93 by micro-broth dilution method; how it was run: as §2
# [2] = tested on: Mycolicibacterium smegmatis; experiment: Antimicrobial activity against Mycobacterium smegmatis SG 987 by microbroth dilution method; how it was run: as §1
# K562 = experiment: Antiproliferative activity against human K562 cells
# HeLa = experiment: Cytotoxicity against human HeLa cells
# How it was run: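 Cytotoxicity in HeLa human cervix carcinoma cells (DSM ACC 57). Reported as CC50, the concentration that kills 50% of treated cells.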
# L929 = experiment: Antiproliferative activity against mouse L929 cells
# Candida albicans = experiment: Antimicrobial activity against Candida albicans BMSY 212 by micro-broth dilution method; how it was run: as §1
Compound,MIC (Mycolicibacterium aurum),MIC [1],MIC (Mycolicibacterium vaccae),MIC (Enterococcus faecalis),MIC (Staphylococcus aureus),MIC [2],GI50 (K562),CC50 (HeLa),GI50 (L929),MIC (Candida albicans)
O=C(O)c1cn(C2CC2)c2cc(N3CCNCC3)c(F)cc2c1=O [CIPROFLOXACIN],< 0.05 µg/mL,0.2 µg/mL,0.2 µg/mL,0.8 µg/mL,12.5 µg/mL,0.4 µg/mL,,,,
CC(C)(O)c1cc2c(o1)C(=O)c1ccccc1C2=O [AVICEQUINONE C],6.25 µg/mL,12.5 µg/mL,6.25 µg/mL,50 µg/mL,6.25 µg/mL,6.25 µg/mL,1.1 µg/mL,3.2 µg/mL,0.8 µg/mL,12.5 µg/mL
CC(=O)O[C@H]1C(=O)[C@@]2(C)[C@H]([C@H](OC(=O)c3ccccc3)[C@]3(O)C[C@H](OC(=O)[C@H](O)[C@@H](NC(=O)c4ccccc4)c4ccccc4)C(C)=C1C3(C)C)[C@]1(OC(C)=O)CO[C@@H]1C[C@@H]2O [PACLITAXEL],,,,,,,0.01 µg/mL,0.01 µg/mL,0.1 µg/mL,
CC(C)(O)[C@H]1OC2=C(C(=O)c3ccccc3C2=O)[C@@H]1O [AVICEQUINONE A],12.5 µg/mL,12.5 µg/mL,12.5 µg/mL,50 µg/mL,6.25 µg/mL,12.5 µg/mL,,,,12.5 µg/mL
COc1c2c(c(OC)c3ccccc13)[C@H](O)[C@@H](C(C)(C)O)O2 [AVICENOL A],,,,,,,> 10 µg/mL,> 10 µg/mL,> 10 µg/mL,
CC(C)(O)[C@@H]1CC2=C(O1)C(=O)c1ccccc1C2=O [STENOCARPOQUINONE B],12.5 µg/mL,25 µg/mL,6.25 µg/mL,25 µg/mL,12.5 µg/mL,12.5 µg/mL,0.2 µg/mL,4.3 µg/mL,1.2 µg/mL,12.5 µg/mL
COC(=O)c1ccccc1/C(OC)=C1/C[C@@H](C(C)(C)O)OC1=O [AVICENNONE A],,,,,,,> 10 µg/mL,> 10 µg/mL,> 10 µg/mL,
COc1c2c(c(OC)c3ccccc13)O[C@H](C(C)(C)O)C2 [AVICENOL C],,,,,,,> 10 µg/mL,> 10 µg/mL,> 10 µg/mL,
C[C@@H]1[C@H](O)[C@@H](C)/C=C/C=C/C=C/C=C/C=C/C=C/C=C/[C@H](O[C@@H]2O[C@H](C)[C@@H](O)[C@H](N)[C@@H]2O)C[C@@H]2O[C@](O)(C[C@@H](O)C[C@@H](O)[C@H](O)CC[C@@H](O)C[C@@H](O)CC(=O)O[C@H]1C)C[C@H](O)[C@H]2C(=O)O [AMPHOTERICIN B],,,,,,,,,,< 0.05 µg/mL
